This note sets out measurements from ChEMBL document CHEMBL1134692, “QSAR study on the contribution of log P and E(s) to the in vitro antiprotozoal activity of glutathione derivatives” (J Med Chem, 2001).

pEC50: −log10 of the molar value.

Data set [1] is described as follows: Partition coefficient (logP). The data set is classed as physicochemical. The following applies: octanol/water.
The species named for a further data set is Homo sapiens. In words: Compound was evaluated for its inhibitory activity against KBcells. The format is functional. The essentials:
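KB cells (human oral pharyngeal carcinoma) grown in RPMI with 10% calf foetal serum at 37 °C, 5% CO2 in humidified air. Exposed to compound for 3 days under the same conditions, then viability read by Alamar Blue assay; ED50 reported.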

Another data set deals with Leishmania donovani. The data set can be described thus: Inhibitory activity against Leishmania donovani. The data set is classed as functional. The following applies: read-out: ED50 (the source's name). The essentials:
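Starch-elicited peritoneal macrophages from female CD1 mice were plated at 4 × 10^4/well in RPMI-1640 with 10% HIFCS. After 24 h they were infected at 10:1 with L. donovani amastigotes (MHOM/ET/67/L82, hamster-passaged). Drug was given as a 3-fold dilution series in quadruplicate for 5 days. Activity was scored as the percentage of macrophages cleared of amastigotes. Sodium stibogluconate control.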

The next data set has as its system Trypanosoma cruzi. In words: Evaluated for its inhibitory activity against Trypanosoma cruzi. The data set is classed as functional. The following applies: read-out: ED50 (the source's name). In short, it runs like this:
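Starch-elicited female CD1 mouse peritoneal macrophages (4 × 10^4/well, RPMI-1640, 10% HIFCS) were infected after 24 h at 5:1 with T. cruzi Y trypomastigotes derived from MDCK cultures. Drug was applied as a 3-fold dilution series in quadruplicate for 3 days. Activity was the percentage of macrophages cleared of amastigotes. Nifurtimox control.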

In data set [2] the test system is Trypanosoma brucei brucei. In words: Inhibitory activity against Trypanosoma brucei. The format is functional. The following applies: read-out: ED50 (the source's name). The essentials: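 T. b. brucei S427 bloodstream trypomastigotes kept in HMI-18 with 20% heat-inactivated FCS at 37 °C, 5% CO2. Parasites at 2 × 10^5/mL were mixed 1:1 with compound, run in triplicate as a 3-fold dilution series from 30 μM top. Incubated 3 days at 37 °C; Alamar Blue read-out on day 3 gave ED50. Pentamidine positive control.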

Data set [3] in a line: Relative toxicity was evaluated as ED50 for KB cell line to that of ED50 for T.B. brucei. Particulars: trypanosoma brucei brucei, KB cells versus Trypanosoma brucei brucei; read-out: Relative toxicity. The data set is classed as organism-based. The essentials: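 Ratio of ED50 against KB cells to ED50 against T. b. brucei bloodstream forms, each from the 3-day Alamar Blue assays.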

Turning to `CCCCCOC(=O)CNC(=O)C(CSc1ccc([N+](=O)[O-])cc1[N+](=O)[O-])NC(=O)CCC(NC(=O)OCc1ccccc1)C(=O)OCCCCC` (stereo unspecified), the logP in data set [1] came to 6.04. The compound also yielded an ED50 in the data set filed under Homo sapiens of over 300 µM. Also, the figures for the pEC50 (in the data set with Leishmania donovani; with Trypanosoma cruzi; in data set [2]) were under 4.52, 5.17 and 6.42, respectively. Besides, in data set [3], the selectivity ratio came to 789.

In general, logP refers to the decadic logarithm of the partition coefficient of the neutral form, usually between octanol and water. Low readings indicate a more hydrophilic compound, high ones a more lipophilic compound.
